Test results from ChEMBL document CHEMBL2429830, “Antimycobacterial labdane diterpenes from Leucas stelligera” (J Nat Prod, 2013).
In brackets after ≈: the same amount, converted by molar mass. Activity calls are given as the source filed them. No cut-off for these calls is given here.

Experiments:
HepG2 [1] = experiment: Cytotoxicity against human HepG2 cells assessed as growth inhibition at 100 ug/mL after 120 hrs by MTT assay relative to control; assay type: functional; conditions: HepG2, 120 h, read-out: GI
Procedure, shortened: (§1)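 MTT (10 μL of 5 mg/mL) added for 1 h at 37 °C. Formazan dissolved in 2-propanol for 4 h, read at 490 nm against cell-free blank. DMSO-carrier wells taken as 100% growth.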

HepG2 [2] = experiment: Cytotoxicity against human HepG2 cells assessed as growth inhibition at IC90 after 120 hrs by MTT assay relative to control; assay type: functional; procedure, shortened: as §1
THP-1 [3] = experiment: Cytotoxicity against human THP1 cells assessed as growth inhibition at 100 ug/mL after 72 hrs by MTT assay relative to control; assay type: functional; conditions: THP-1, 72 h, read-out: GI
Procedure, shortened: (§2)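 Viability by MTT (1 h, 37 °C), formazan taken up in 2-propanol 4 h, absorbance 490 nm against cell-free blank. Medium with matching DMSO served as 100% growth.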

THP-1 [4] = experiment: Cytotoxicity against human THP1 cells assessed as growth inhibition at IC90 after 72 hrs by MTT assay relative to control; assay type: functional; procedure, shortened: as §2
MCF7 [5] = experiment: Cytotoxicity against human MCF7 cells assessed as growth inhibition at 100 ug/mL after 192 hrs by MTT assay relative to control; assay type: functional; conditions: MCF7, 192 h, read-out: GI
Procedure, shortened: (§3)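 MCF-7 cells at ~10^5 cells/mL, 24 h adherence at 37 °C. MTT read-out: 1 h with MTT at 37 °C, then 2-propanol solubilization for 4 h, OD 490 nm versus cell-free wells. Growth expressed relative to DMSO-only controls (100%).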

MCF7 [6] = experiment: Cytotoxicity against human MCF7 cells assessed as growth inhibition at IC90 after 192 hrs by MTT assay relative to control; assay type: functional; procedure, shortened: as §3
Escherichia coli [7] = experiment: Antibacterial activity against Escherichia coli DH5[alpha] assessed as growth inhibition at IC90 after 6 hrs relative to control; assay type: functional
[8] = system: Mycolicibacterium smegmatis; experiment: Antimycobacterial activity against Mycobacterium smegmatis MC2 155 assessed as inhibition of cell viability at IC90 measured on day 3 by XTT assay in presence of menadione relative to control; assay type: functional, str. MC2 155
[9] = system: Mycobacterium tuberculosis; experiment: Antimycobacterial activity against Mycobacterium tuberculosis H37Ra assessed as inhibition of cell viability measured on day 8 by XTT assay in presence of menadione; assay type: functional, organism-based; conditions: 192 h
Procedure, shortened: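 H37Ra log-phase culture grown in M. pheli medium at 37 °C, sonicated, then seeded at about 10^5 cells/mL. Serial dilutions of DMSO-dissolved samples were tested, with isoniazid as positive control, at 37 °C in a CO2 incubator for 8 days. Viability was read by XTT (200 μM, 20 min) then menadione (60 μM, 40 min), OD470. IC50 and IC90 came from dose-response curves.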

[10] = system: Mycobacterium tuberculosis; experiment: Antimycobacterial activity against Mycobacterium tuberculosis H37Ra assessed as inhibition of cell viability at 100 ug/mL measured on day 8 by XTT assay in presence of menadione; assay type: functional, organism-based
Procedure, shortened: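 M. tuberculosis H37Ra (ATCC 25177) grown aerobically to log phase in M. pheli medium at 37 °C, 150 rpm, then sonicated 2 min. About 10^5 cells/mL, 250 μL per well, exposed to DMSO-dissolved samples at 100 μg/mL and incubated at 37 °C in a CO2 incubator. Day 8 read-out: OD470 blank, XTT 200 μM for 20 min, menadione 60 μM for 40 min, then OD470.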

HepG2 [11] = experiment: Cytotoxicity against human HepG2 cells assessed as growth inhibition after 120 hrs by MTT assay; assay type: functional; conditions: HepG2, 120 h; procedure, shortened: as §1
THP-1 [12] = experiment: Cytotoxicity against human THP1 cells assessed as growth inhibition after 72 hrs by MTT assay; assay type: functional; conditions: THP-1, 72 h; procedure, shortened: as §2
MCF7 [13] = experiment: Cytotoxicity against human MCF7 cells assessed as growth inhibition after 192 hrs by MTT assay; assay type: functional; conditions: MCF7, 192 h
Procedure, shortened: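 MCF-7 cells at ~10^5 cells/mL, 24 h adherence at 37 °C. […] MTT read-out: 1 h with MTT at 37 °C, then 2-propanol solubilization for 4 h, OD 490 nm versus cell-free wells. Growth expressed relative to DMSO-only controls (100%).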

Escherichia coli [14] = experiment: Antibacterial activity against Escherichia coli DH5[alpha] assessed as growth inhibition after 6 hrs; assay type: functional
[15] = system: Mycolicibacterium smegmatis; experiment: Antimycobacterial activity against Mycobacterium smegmatis MC2 155 assessed as inhibition of cell viability measured on day 3 by XTT assay in presence of menadione; assay type: functional; conditions: str. MC2 155, 72 h
Procedure, shortened: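 M. smegmatis mc2 155 in microplate wells; on day 3, OD470 read as blank, then XTT (200 μM) added, shaken 1 min and held 20 min at 37 °C. Menadione (60 μM) was then added, mixed 1 min and held another 20 min at 37 °C before the final OD470 reading.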

C[C@@H]1CC[C@H]2C(C)(C)CCC[C@]2(C)[C@@]12CC[C@]1(CO[C@H](O)C1)O2
inhibition of growth at 100 µg/mL (HepG2 [1]): 14.4% | growth inhibition (GI) (HepG2 [2]): 6.92% | inhibition of growth at 100 µg/mL (THP-1 [3]): 21.7% | growth inhibition (GI) (THP-1 [4]): 8.18% | inhibition of growth at 100 µg/mL (MCF7 [5]): 42.4% | growth inhibition (GI) (MCF7 [6]): 28.98% | growth inhibition (GI) (Escherichia coli [7]): 23.15% | inhibition (INH) [8]: 47.83% | IC50 [9]: 5.55 µg/mL | IC90 [9]: 14.9 µg/mL

NNC(=O)c1ccncc1 [ISONIAZID]
IC90 [9]: 0.055 µg/mL

C[C@@H]1CC[C@H]2C(C)(C)CCC[C@]2(C)[C@@]1(O)CC/C(=C/CO)CO
inhibition of growth at 100 µg/mL (HepG2 [1]): 21.5% | growth inhibition (GI) (HepG2 [2]): 21.48% | inhibition of growth at 100 µg/mL (THP-1 [3]): 9.07% | growth inhibition (GI) (THP-1 [4]): 9.07% | inhibition of growth at 100 µg/mL (MCF7 [5]): 3.54% | growth inhibition (GI) (MCF7 [6]): 3.54% | growth inhibition (GI) (Escherichia coli [7]): 11.47% | inhibition (INH) [8]: 30.57% | IC50 [9]: 9.8 µg/mL

COc1cc(O)c2c(=O)cc(-c3ccc(O)c(OC)c3)oc2c1
inhibition [10]: inactive

C=C[C@](C)(O)CC[C@@H]1[C@@]2(C)CCCC(C)(C)[C@H]2CC[C@@]1(C)O
inhibition of growth at 100 µg/mL (THP-1 [3]): 96.4% | IC50 [9]: 5.95 µg/mL

CC(=O)O[C@H]1C(=O)[C@@]2(C)[C@H]([C@H](OC(=O)c3ccccc3)[C@]3(O)C[C@H](OC(=O)[C@H](O)[C@@H](NC(=O)c4ccccc4)c4ccccc4)C(C)=C1C3(C)C)[C@]1(OC(C)=O)CO[C@@H]1C[C@@H]2O [PACLITAXEL]
IC90 (HepG2 [11]): 78.9 µg/mL (≈ 92.4 µM) | inhibition of growth at 100 µg/mL (HepG2 [1]): 87.9% | IC90 (THP-1 [12]): 98.6 µg/mL (≈ 115 µM) | inhibition of growth at 100 µg/mL (THP-1 [3]): 82.5% | IC90 (MCF7 [13]): 107 µg/mL (≈ 125 µM) | inhibition of growth at 100 µg/mL (MCF7 [5]): 86.7%

CO[C@H]1/C=C/O[C@@]2(C)Oc3c(C)c(O)c4c(O)c(c(/C=N/N5CCN(C)CC5)c(O)c4c3C2=O)NC(=O)/C(C)=C\C=C\[C@H](C)[C@H](O)[C@@H](C)[C@@H](O)[C@@H](C)[C@H](OC(C)=O)[C@@H]1C [RIFAMPIN]
IC90 (Escherichia coli [14]): 0.5 µg/mL (≈ 0.608 µM) | IC90 [15]: 0.2 µg/mL
